≈ marks a conversion by molar mass, not a printed value.
Experiments:
[1] = Equilibrium solubility of compound in PBS by HPLC analysis; type: physicochemical
[2] = biological target: Serine/threonine-protein kinase PIM (Homo sapiens, UniProt P11309+Q9P1W9+Q86V86); test: Inhibition of Pim1/2 in human KMS-12-BM cells assessed as phosphorylation of full-length BAD protein at Ser-112 incubated for 110 mins by flow cytometric analysis in presence of 20% FBS; type: cell-based
Method in brief: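 Cell assay in KMS-12-BM, a multiple myeloma line with relatively high endogenous Pim-1/2. Pim-dependent phosphorylation of full-length endogenous BAD at Ser-112 measured.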

[3] = biological target: Serine/threonine-protein kinase pim-2 (Homo sapiens, UniProt Q9P1W9); test: Inhibition of human full-length Pim2 expressed in Escherichia coli assessed as phosphorylation of biotinylated BAD peptide at Ser 112 preincubated for 30 mins followed by substrate addition measured after 1 hr by HTRF assay
Serine/threonine-protein kinase pim-2, sequence (Q9P1W9 whole entry): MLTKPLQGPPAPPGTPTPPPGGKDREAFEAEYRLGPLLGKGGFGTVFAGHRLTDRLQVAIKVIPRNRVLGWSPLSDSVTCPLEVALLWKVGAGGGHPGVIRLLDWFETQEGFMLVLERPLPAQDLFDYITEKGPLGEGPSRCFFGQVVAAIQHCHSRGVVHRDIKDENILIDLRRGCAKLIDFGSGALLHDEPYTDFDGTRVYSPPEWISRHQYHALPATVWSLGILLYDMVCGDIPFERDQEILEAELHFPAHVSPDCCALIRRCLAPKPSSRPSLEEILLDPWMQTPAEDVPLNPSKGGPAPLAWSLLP
Method in brief: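 Cell-free kinase assay using recombinant Pim-1 or Pim-2. Read-out is phosphorylation of a short BAD peptide sequence spanning Ser-112.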

[4] = biological target: Serine/threonine-protein kinase pim-1 (Homo sapiens, UniProt P11309); test: Inhibition of human full-length Pim1 expressed in Escherichia coli assessed as phosphorylation of biotinylated BAD peptide at Ser-112 preincubated for 30 mins followed by substrate addition measured after 1 hr by HTRF assay
Serine/threonine-protein kinase pim-1, sequence (P11309 whole entry): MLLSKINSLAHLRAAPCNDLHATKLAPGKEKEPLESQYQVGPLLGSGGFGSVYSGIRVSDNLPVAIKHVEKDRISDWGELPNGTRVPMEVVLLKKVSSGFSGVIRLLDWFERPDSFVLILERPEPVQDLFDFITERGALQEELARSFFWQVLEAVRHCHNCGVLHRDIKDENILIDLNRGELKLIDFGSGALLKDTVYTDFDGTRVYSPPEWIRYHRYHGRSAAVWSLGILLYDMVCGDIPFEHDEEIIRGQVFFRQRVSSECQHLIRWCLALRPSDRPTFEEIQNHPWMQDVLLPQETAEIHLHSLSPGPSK

[5] = Oral bioavailability in Sprague-Dawley rat at 5 mg/kg; type: ADME, organism-based; settings: in vivo
Method in brief: (§1)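 Pharmacokinetics in male Sprague–Dawley rats. Clearance also expressed as a percentage of liver blood flow. Oral bioavailability determined.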

[6] = Drug metabolism in human liver microsomes assessed as compound turnover at 1 uM incubated for 30 mins; type: ADME; settings: read-out: Drug metabolism
[7] = Drug metabolism in rat liver microsomes assessed as compound turnover at 1 uM incubated for 30 mins; type: ADME; settings: read-out: Drug metabolism
[8] = Volume of distribution at steady state in Sprague-Dawley rat at 2 mg/kg, iv; type: ADME, organism-based; settings: in vivo, read-out: Vdss; method in brief: as §1
[9] = Protein binding in rat assessed as as fraction unbound at 5 uM by rapid equilibrium dialysis method; type: ADME; settings: plasma
[10] = Apparent permeability in pig LLC-PK1 cells at 5 uM; type: ADME, cell-based, Sus scrofa
[11] = Clearance in Sprague-Dawley rat at 2 mg/kg, iv; type: ADME, organism-based; settings: in vivo; method in brief: as §1
[12] = Half life in Sprague-Dawley rat at 2 mg/kg, iv; type: ADME, organism-based; settings: in vivo; method in brief: as §1
[13] = Clearance in Sprague-Dawley rat at 1 mg/kg, iv; type: ADME, organism-based; settings: in vivo; method in brief: as §1
[14] = Volume of distribution at steady state in Sprague-Dawley rat at 1 mg/kg, iv; type: ADME, organism-based; settings: in vivo, read-out: Vdss; method in brief: as §1
[15] = Half life in Sprague-Dawley rat at 1 mg/kg, iv; type: ADME, organism-based; settings: in vivo; method in brief: as §1

| SMILES | solubility thermodynamic [1] | IC50 [2] | IC50 [3] | IC50 [4] | also measured |
| --- | --- | --- | --- | --- | --- |
| Cc1nc2cccc3c2nc1N[C@@H](C)/C=C/C[C@H]1CNC(=O)c2cc-3[nH]c21 | < 5 µM | 26 nM | 0.3 nM | 0.6 nM |  |
| Cc1nc2cccc3c2nc1N[C@@H](C)CCC[C@H]1CNC(=O)c2cc-3[nH]c21 | < 5 µM | 40 nM | 0.4 nM | 1 nM |  |
| CCCNc1nc2c(-c3cc4c([nH]3)CCNC4=O)cccc2nc1C |  |  | 2 nM |  |  |
| Cc1nc2cccc3c2nc1NCCCC[C@H]1CNC(=O)c2cc-3[nH]c21 | 7 µM (≈ 2.43 µg/mL) | 20 nM | 0.05 nM | 0.07 nM |  |
| C/C1=C/C[C@H]2CNC(=O)c3cc([nH]c32)-c2cccc3nc(C)c(nc23)NC1 | 23 µM (≈ 8.27 µg/mL) | 14 nM | 0.2 nM | 0.4 nM | bioavailability [5]: 17%; metabolised at 0.5 h, 1 µM [6]: 17%; metabolised at 0.5 h, 1 µM [7]: 42%; Vd [8]: 1.8 L/kg; fraction unbound at 5 µM [9]: 0.016; Papp at 5 µM [10]: 40 ×10⁻⁶ cm/s; clearance [11]: 15.8 mL/min/kg; half-life [12]: 6.1 h |
| Cc1nc2cccc3c2nc1NC/C=C/C[C@H]1CNC(=O)c2cc-3[nH]c21 | < 5 µM | 106 nM | 0.5 nM | 1 nM |  |
| Cc1nc2cccc3c2nc1NC/C=C\C[C@@H]1CNC(=O)c2cc-3[nH]c21 |  | 370 nM | 1 nM | 2 nM |  |
| Cc1nc2cccc3c2nc1NC/C=C\C[C@H]1CNC(=O)c2cc-3[nH]c21 | < 5 µM | 21 nM | 0.07 nM | 0.06 nM |  |
| Cc1nc2cccc3c2nc1NCCCC[C@@H]1CNC(=O)c2cc-3[nH]c21 |  | 100 nM | 0.2 nM | 0.4 nM |  |

More lines, in order of falling IC50 [3], values ahead:

| solubility thermodynamic [1] | IC50 [2] | IC50 [3] | IC50 [4] | SMILES | also measured |
| --- | --- | --- | --- | --- | --- |
|  | 184 nM | 2 nM | 3 nM | Cc1nc2cccc(-c3cc4c([nH]3)CCNC4=O)c2nc1Nc1ccccc1 |  |
|  |  | 2 nM | 3 nM | CCCCNc1nc2c(-c3cc4c([nH]3)CCNC4=O)cccc2nc1C |  |
|  | 880 nM | 1 nM | 1 nM | Cc1nc2cccc3c2nc1NC/C=C/C[C@@H]1CNC(=O)c2cc-3[nH]c21 |  |
| < 5 µM | 25 nM | 0.4 nM | 0.5 nM | Cc1nc2cccc3c2nc1NC[C@H](C)CC[C@H]1CNC(=O)c2cc-3[nH]c21 |  |
| < 5 µM | 37 nM | 0.3 nM | 0.3 nM | Cc1nc2cccc3c2nc1NC[C@@H](C)CC[C@H]1CNC(=O)c2cc-3[nH]c21 |  |
| < 5 µM | 37 nM | 0.2 nM | 0.1 nM | Cc1nc2cccc3c2nc1N[C@H](C)CCC[C@H]1CNC(=O)c2cc-3[nH]c21 |  |
| 27 µM (≈ 9.7 µg/mL) | 16 nM | 0.08 nM | 0.1 nM | C/C1=C\C[C@H]2CNC(=O)c3cc([nH]c32)-c2cccc3nc(C)c(nc23)NC1 | bioavailability [5]: 35%; metabolised at 0.5 h, 1 µM [6]: 45%; metabolised at 0.5 h, 1 µM [7]: 45%; clearance [13]: 40 mL/min/kg; Vd [14]: 3.1 L/kg; half-life [15]: 2.8 h; fraction unbound at 5 µM [9]: 0.0071; Papp at 5 µM [10]: 33 ×10⁻⁶ cm/s |
| < 5 µM | 20 nM | 0.05 nM | 0.3 nM | Cc1nc2cccc3c2nc1N[C@H](C)/C=C/C[C@H]1CNC(=O)c2cc-3[nH]c21 |  |
